Active and inactive are the calls of the source. The rule behind the calls is not given here.
Tests used:
[1] = Drug level in DMSO-d6 treated with capsicodendrin at 2 mg measured after 1 hr by 1H-NMR spectra analysis; type: physicochemical
[2] = Displacement of ThioGlo4 from glutathione measured after 8 hrs by fluorescence assay; settings: read-out: Kd(app)
How it was run: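 GSH (5 μM) incubated with CPCD 0.5–100 μM in 1× PBS for 8 h at 37 °C. ThioGlo IV (10 μM) added to diluted aliquots; unreacted GSH quantified by fluorescence, excitation 400 nm, emission 465 nm.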

HL-60 [3] = test: Growth inhibition of human HL60 cells at 0.2 to 0.5 uM after 48 hrs in presence of GSH synthesis inhibitor buthionine sulfoximine by Beckman coulter counting method; type: functional, cell-based
K562 [4] = test: Growth inhibition of human K562 cells after 72 hrs by Beckman coulter counting method; type: functional, cell-based; settings: K562, 72 h
How it was run: (§1)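 K562 cells in DMEM + 10% FBS, preincubated 40 h with or without BSO 50 μM, then seeded at 100 000 cells/mL. Exposed to CPCD or DMSO at 37 °C, 5% CO2; growth assessed after 48 h per figure legend (72 h per methods). Cell number read on a Coulter counter; IC50 calculated from growth curves. Mean ± SEM of 3–4 separate-day runs.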

HL-60 [5] = test: Growth inhibition of human HL60 cells after 72 hrs in presence of GSH synthesis inhibitor buthionine sulfoximine by Beckman coulter counting method; type: functional, cell-based; settings: HL-60, 72 h
How it was run: (§2)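 HL-60 cells in complete RPMI, preincubated 40 h with or without BSO 50 μM, then seeded at 100 000 cells/mL. Treated with CPCD (0.1, 0.2, 0.5 μM) or DMSO (1%) for 72 h at 37 °C, 5% CO2. Cells counted on a Coulter counter; IC50 taken from growth curves. Mean ± SEM of 3–4 separate-day experiments.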

HL-60 [6] = test: Cytotoxicity against human HL60 cells assessed as cell death at 0.2 to 0.5 uM after 48 hrs in presence of GSH synthesis inhibitor buthionine sulfoximine by trypan blue dye exclusion method; type: functional, cell-based
How it was run: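 HL-60 cells (RPMI-1640 + 15% FBS, 37 °C, 5% CO2) seeded at 100 000 cells/mL. For line 1, cells were first held 40 h ± BSO 50 μM. They were then exposed to CPCD 0.1–0.5 μM or DMSO for 48 h or 48 and 72 h. Cells were mixed 1:1 with trypan blue and % blue-positive cells counted on a hemocytometer. Mean ± SEM of 3–9 separate-day runs.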

HL-60 [7] = test: Induction of reactive oxygen species generation in human HL60 cells at 1 to 5 uM measured at 2 mins interval for 1 hr by DCFH-DA staining-based fluorescence assay; type: functional, cell-based
How it was run: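 HL-60 cells (1 × 10^6/mL) loaded with DCFH-DA 2 μM in HEPES buffer for 30 min at 37 °C, washed, then treated with vehicle, CPCD 1–5 μM or H2O2 25 μM. Fluorescence read every 2 min up to 1 h, in triplicate wells. Rate expressed as fluorescence units per min.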

HL-60 [8] = test: Induction of apoptosis in human HL60 cells assessed as change in morphology at 0.2 to 0.5 uM after 48 hrs in presence of GSH synthesis inhibitor buthionine sulfoximine by […]; type: functional, cell-based
How it was run: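 HL-60 cells seeded at 100 000 cells/mL; for line 11, first held 40 h ± BSO 50 μM. Exposed to CPCD 0.1–0.5 μM or 0.1% DMSO for 48 h or 48 and 72 h. Washed pellets stained 20 min in the dark at room temperature with Hoechst 33342 (0.013 mg/mL). Fluorescence microscopy; 100–200 cells scored for apoptotic nuclear morphology.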

HL-60 [9] = test: Growth inhibition of human HL60 cells after 72 hrs by Beckman coulter counting method; type: functional, cell-based; settings: HL-60, 72 h; how it was run: as §2
K562 [10] = test: Growth inhibition of human K562 cells after 72 hrs in presence of GSH synthesis inhibitor buthionine sulfoximine by Beckman coulter counting method; type: functional, cell-based; settings: K562, 72 h; how it was run: as §1
HL-60 [11] = test: Induction of DNA damage in human HL60 cells assessed as increase in DNA strand breaks at 2 to 5 uM after 1 hr in presence of GSH synthesis inhibitor buthionine sulfoximine by SYBR green dye based comet assay; type: functional, cell-based
How it was run: (§3)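 HL-60 cells (100 000 cells/mL), ±BSO 50 μM for 40 h, moved into HEPES/glucose/salt buffer pH 7.4. Treated 1 h at 37 °C with CPCD 0.5–5 μM or 0.2% DMSO. Cells embedded in low-melt agarose, lysed, held at pH 13, then electrophoresed 30 min at 21 V/cm. SYBR Gold staining; Olive tail moment scored from ≥100 cells. Mean ± SEM of 5 runs.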

HL-60 [12] = test: Induction of DNA damage in human HL60 cells assessed as increase in DNA strand breaks at 0.5 to 5 uM after 1 hr by SYBR green dye based comet assay; type: functional, cell-based; how it was run: as §3

Drug metabolism [1] | Compound | Kd [2] [nM] | growth inhibition (GI) (HL-60 [3]) | IC50 (K562 [4]) [nM] | IC50 (HL-60 [5]) [nM] | Activity (HL-60 [6]) | Activity (HL-60 [7]) | Activity (HL-60 [8]) | IC50 (HL-60 [9]) [nM] | IC50 (K562 [10]) [nM] | Activity (HL-60 [11]) | Activity (HL-60 [12])
Metabolite_Detected | CC(=O)O[C@@H]1C=C(C=O)[C@](O)(C=O)[C@@]2(C)CCCC(C)(C)[C@H]12 [CINNAMODIAL] | – | – | – | – | – | – | – | – | – | – | –
– | CC(=O)O[C@@H]1C=C([C@H]2O[C@@H]3OC(O)C4=C[C@@H](OC(C)=O)[C@H]5C(C)(C)CCC[C@]5(C)[C@]43O2)[C@](O)(C=O)[C@@]2(C)CCCC(C)(C)[C@H]12 (some centres not stated) | 7200 | Active | 360 to 480 | 70 to 90 | Active | inactive | Active | 200 to 270 | 180 to 210 | Active | Active

Source: ChEMBL document CHEMBL4251661, “Capsicodendrin from Cinnamosma fragrans Exhibits Antiproliferative and Cytotoxic Activity in Human Leukemia Cells: Modulation by Glutathione” (J Nat Prod, 2018)
